Measured values published in ChEMBL document CHEMBL3585335, “Isolation and Synthetic Diversification of Jadomycin 4-Amino-l-phenylalanine” (J Nat Prod, 2015).
Calls of active or inactive are those of the source.

Legend:
K562 = test: Cytotoxicity against human K562 cells assessed as cell growth at 1 x 10^-5 M; assay type: functional, cell-based
In short: (§1)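 Run by the NCI Developmental Therapeutics Program (DTP) as its one-dose screen across the 60 human tumour cell line panel.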

SK-MEL-5 = test: Cytotoxicity against human SK-MEL-5 cells assessed as cell growth at 1 x 10^-5 M; assay type: functional, cell-based; in short: as §1
BT-549 = test: Cytotoxicity against human BT549 cells assessed as cell growth at 1 x 10^-5 M; assay type: functional, cell-based; in short: as §1
HOP-92 = test: Cytotoxicity against human HOP92 cells assessed as cell growth at 1 x 10^-5 M; assay type: functional, cell-based; in short: as §1
NCI-H226 = test: Cytotoxicity against human NCI-H226 cells assessed as cell growth at 1 x 10^-5 M; assay type: functional, cell-based; in short: as §1
Escherichia coli [1] = test: Effect on Copper-mediated Escherichia coli pBR322 DNA cleavage at 100 uM by gel-electrophoresis analysis
A549 = test: Cytotoxicity against human A549 cells assessed as cell growth at 1 x 10^-5 M; assay type: functional, cell-based; in short: as §1
OVCAR-8 = test: Cytotoxicity against human OVCAR8 cells assessed as cell growth at 1 x 10^-5 M; assay type: functional, cell-based; in short: as §1
CCRF-CEM = test: Cytotoxicity against human CCRF-CEM cells assessed as cell growth at 1 x 10^-5 M; assay type: functional, cell-based; in short: as §1
OVCAR-5 = test: Cytotoxicity against human OVCAR5 cells assessed as cell growth at 1 x 10^-5 M; assay type: functional, cell-based; in short: as §1
NCI-H522 = test: Cytotoxicity against human NCI-H522 cells assessed as cell growth at 1 x 10^-5 M; assay type: functional, cell-based; in short: as §1
KM12 = test: Cytotoxicity against human KM12 cells assessed as cell growth at 1 x 10^-5 M; assay type: functional, cell-based; in short: as §1
DU-145 = test: Cytotoxicity against human DU145 cells assessed as cell growth at 1 x 10^-5 M; assay type: functional, cell-based; in short: as §1
UO-31 = test: Cytotoxicity against human UO31 cells assessed as cell growth at 1 x 10^-5 M; assay type: functional, cell-based
In short: (§2)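 Tested by the NCI Developmental Therapeutics Program in its one-dose screen across the 60 human tumour cell line panel.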

Escherichia coli [2] = test: Effect on photodynamic inactivation in Escherichia coli pUC19 DNA assessed as photo-mediated DNA cleavage at 10 to 100 uM by ethidium bromide gel-electrophoresis analysis
SR = test: Cytotoxicity against human SR cells assessed as cell growth at 1 x 10^-5 M; assay type: functional, cell-based; in short: as §1
HCT-116 = test: Cytotoxicity against human HCT116 cells assessed as cell growth at 1 x 10^-5 M; assay type: functional, cell-based; in short: as §1
A498 = test: Cytotoxicity against human A498 cells assessed as cell growth at 1 x 10^-5 M; assay type: functional, cell-based; in short: as §1
Hs-578T = test: Cytotoxicity against human Hs578T cells assessed as cell growth at 1 x 10^-5 M; assay type: functional, cell-based; in short: as §1
SNB-75 = test: Cytotoxicity against human SNB75 cells assessed as cell growth at 1 x 10^-5 M; assay type: functional, cell-based; in short: as §1
IGROV-1 = test: Cytotoxicity against human IGROV1 cells assessed as cell growth at 1 x 10^-5 M; assay type: functional, cell-based; in short: as §1
786-0 = test: Cytotoxicity against human 786-0 cells assessed as cell growth at 1 x 10^-5 M; assay type: functional, cell-based; in short: as §1
SK-MEL-28 = test: Cytotoxicity against human SK-MEL-28 cells assessed as cell growth at 1 x 10^-5 M; assay type: functional, cell-based; in short: as §1
SF-295 = test: Cytotoxicity against human SF295 cells assessed as cell growth at 1 x 10^-5 M; assay type: functional, cell-based; in short: as §1
SN12C = test: Cytotoxicity against human SN12C cells assessed as cell growth at 1 x 10^-5 M; assay type: functional, cell-based; in short: as §1
SW-620 = test: Cytotoxicity against human SW620 cells assessed as cell growth at 1 x 10^-5 M; assay type: functional, cell-based; in short: as §2
MDA-MB-468 = test: Cytotoxicity against human MDA-MB-468 cells assessed as cell growth at 1 x 10^-5 M; assay type: functional, cell-based; in short: as §1
SNB-19 = test: Cytotoxicity against human SNB19 cells assessed as cell growth at 1 x 10^-5 M; assay type: functional, cell-based; in short: as §1
Escherichia coli [3] = test: Effect on Copper-mediated Escherichia coli pUC19 DNA cleavage at 100 uM by gel-electrophoresis analysis
MDA-MB-435 = test: Cytotoxicity against human MDA-MB-435 cells assessed as cell growth at 1 x 10^-5 M; assay type: functional, cell-based; in short: as §1
NCI-H322M = test: Cytotoxicity against human NCI-H322M cells assessed as cell growth at 1 x 10^-5 M; assay type: functional, cell-based; in short: as §1
NCI/ADR-RES = test: Cytotoxicity against human NCI-ADR-RES cells assessed as cell growth at 1 x 10^-5 M; assay type: functional, cell-based; in short: as §1
UACC-257 = test: Cytotoxicity against human UACC257 cells assessed as cell growth at 1 x 10^-5 M; assay type: functional, cell-based; in short: as §2
Malme-3M = test: Cytotoxicity against human MALME-3M cells assessed as cell growth at 1 x 10^-5 M; assay type: functional, cell-based; in short: as §1
CAKI-1 = test: Cytotoxicity against human Caki1 cells assessed as cell growth at 1 x 10^-5 M; assay type: functional, cell-based; in short: as §1
RXF 393 = test: Cytotoxicity against human RXF393 cells assessed as cell growth at 1 x 10^-5 M; assay type: functional, cell-based; in short: as §1
HOP-62 = test: Cytotoxicity against human HOP62 cells assessed as cell growth at 1 x 10^-5 M; assay type: functional, cell-based; in short: as §1
SK-OV-3 = test: Cytotoxicity against human SKOV3 cells assessed as cell growth at 1 x 10^-5 M; assay type: functional, cell-based; in short: as §1
M14 = test: Cytotoxicity against human M14 cells assessed as cell growth at 1 x 10^-5 M; assay type: functional, cell-based; in short: as §1
UACC-62 = test: Cytotoxicity against human UACC62 cells assessed as cell growth at 1 x 10^-5 M; assay type: functional, cell-based; in short: as §2
OVCAR-3 = test: Cytotoxicity against human OVCAR3 cells assessed as cell growth at 1 x 10^-5 M; assay type: functional, cell-based; in short: as §1
TK-10 = test: Cytotoxicity against human TK10 cells assessed as cell growth at 1 x 10^-5 M; assay type: functional, cell-based; in short: as §2
SF-539 = test: Cytotoxicity against human SF539 cells assessed as cell growth at 1 x 10^-5 M; assay type: functional, cell-based; in short: as §1
HT-29 = test: Cytotoxicity against human HT-29 cells assessed as cell growth at 1 x 10^-5 M; assay type: functional, cell-based; in short: as §1
NCI-H23 = test: Cytotoxicity against human NCI-H23 cells assessed as cell growth at 1 x 10^-5 M; assay type: functional, cell-based; in short: as §1
SF-268 = test: Cytotoxicity against human SF268 cells assessed as cell growth at 1 x 10^-5 M; assay type: functional, cell-based; in short: as §1
U-251 = test: Cytotoxicity against human U251 cells assessed as cell growth at 1 x 10^-5 M; assay type: functional, cell-based; in short: as §2
PC-3 = test: Cytotoxicity against human PC3 cells assessed as cell growth at 1 x 10^-5 M; assay type: functional, cell-based; in short: as §1
SK-MEL-2 = test: Cytotoxicity against human SK-MEL-2 cells assessed as cell growth at 1 x 10^-5 M; assay type: functional, cell-based; in short: as §1
COLO 205 = test: Cytotoxicity against human COLO205 cells assessed as cell growth at 1 x 10^-5 M; assay type: functional, cell-based; in short: as §1
MOLT-4 = test: Cytotoxicity against human MOLT4 cells assessed as cell growth at 1 x 10^-5 M; assay type: functional, cell-based; in short: as §1
MCF7 = test: Cytotoxicity against human MCF7 cells assessed as cell growth at 1 x 10^-5 M; assay type: functional, cell-based; in short: as §1
LOX IMVI = test: Cytotoxicity against human LOXIMVI cells assessed as cell growth at 1 x 10^-5 M; assay type: functional, cell-based; in short: as §1
MDA-MB-231 = test: Cytotoxicity against human MDA-MB-231 cells assessed as cell growth at 1 x 10^-5 M; assay type: functional, cell-based; in short: as §1
HL-60(TB) = test: Cytotoxicity against human HL-60(TB) cells assessed as cell growth at 1 x 10^-5 M; assay type: functional, cell-based
In short: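 Run by the NCI Developmental Therapeutics Program (DTP) within its 60 human tumour cell line one-dose screen.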

NCI-H460 = test: Cytotoxicity against human NCI-H460 cells assessed as cell growth at 1 x 10^-5 M; assay type: functional, cell-based; in short: as §1
OVCAR-4 = test: Cytotoxicity against human OVCAR4 cells assessed as cell growth at 1 x 10^-5 M; assay type: functional, cell-based; in short: as §1
T47D = test: Cytotoxicity against human T47D cells assessed as cell growth at 1 x 10^-5 M; assay type: functional, cell-based; in short: as §2
ACHN = test: Cytotoxicity against human ACHN cells assessed as cell growth at 1 x 10^-5 M; assay type: functional, cell-based; in short: as §1
HCC 2998 = test: Cytotoxicity against human HCC2998 cells assessed as cell growth at 1 x 10^-5 M; assay type: functional, cell-based; in short: as §1
HCT-15 = test: Cytotoxicity against human HCT15 cells assessed as cell growth at 1 x 10^-5 M; assay type: functional, cell-based; in short: as §1

Cc1cc(O)c2c(c1)C1OC(=O)[C@H](Cc3ccc(NC(=O)COc4ccccc4)cc3)N1C1=C2C(=O)c2cccc(O[C@H]3C[C@@H](O)[C@@H](O)[C@H](C)O3)c2C1=O (stereo partly specified)
inactive: growth inhibition (GI) (K562) | growth inhibition (GI) (SK-MEL-5) | growth inhibition (GI) (BT-549) | growth inhibition (GI) (HOP-92) | growth inhibition (GI) (NCI-H226) | Activity (Escherichia coli [1]) | growth inhibition (GI) (A549) | growth inhibition (GI) (OVCAR-8) | growth inhibition (GI) (CCRF-CEM) | growth inhibition (GI) (OVCAR-5) | growth inhibition (GI) (NCI-H522) | growth inhibition (GI) (KM12) | growth inhibition (GI) (DU-145) | growth inhibition (GI) (UO-31) | Activity (Escherichia coli [2]) | growth inhibition (GI) (SR) | growth inhibition (GI) (HCT-116) | growth inhibition (GI) (A498) | growth inhibition (GI) (Hs-578T) | growth inhibition (GI) (SNB-75) | growth inhibition (GI) (IGROV-1) | growth inhibition (GI) (786-0) | growth inhibition (GI) (SK-MEL-28) | growth inhibition (GI) (SF-295) | growth inhibition (GI) (SN12C) | growth inhibition (GI) (SW-620) | growth inhibition (GI) (MDA-MB-468) | growth inhibition (GI) (SNB-19) | Activity (Escherichia coli [3]) | growth inhibition (GI) (MDA-MB-435) | growth inhibition (GI) (NCI-H322M) | growth inhibition (GI) (NCI/ADR-RES) | growth inhibition (GI) (UACC-257) | growth inhibition (GI) (Malme-3M) | growth inhibition (GI) (CAKI-1) | growth inhibition (GI) (RXF 393) | growth inhibition (GI) (HOP-62) | growth inhibition (GI) (SK-OV-3) | growth inhibition (GI) (M14) | growth inhibition (GI) (UACC-62) | growth inhibition (GI) (OVCAR-3) | growth inhibition (GI) (TK-10) | growth inhibition (GI) (SF-539) | growth inhibition (GI) (HT-29) | growth inhibition (GI) (NCI-H23) | growth inhibition (GI) (SF-268) | growth inhibition (GI) (U-251) | growth inhibition (GI) (PC-3) | growth inhibition (GI) (SK-MEL-2) | growth inhibition (GI) (COLO 205) | growth inhibition (GI) (MOLT-4) | growth inhibition (GI) (MCF7) | growth inhibition (GI) (LOX IMVI) | growth inhibition (GI) (MDA-MB-231) | growth inhibition (GI) (HL-60(TB)) | growth inhibition (GI) (NCI-H460) | growth inhibition (GI) (OVCAR-4) | growth inhibition (GI) (T47D) | growth inhibition (GI) (ACHN) | growth inhibition (GI) (HCC 2998) | growth inhibition (GI) (HCT-15)
